KCNQ1 act: human KCNQ1 channel potentiation or activation. AID 2648. CHO-K1 KCNQ1, thallium flux FluxOR fluorescence; active compounds read high. B-score at 10 µM. 0.35% of 310,000 active. P51787;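 active = fluorescence ratio B-score, a plate-corrected score, at least three library SD, with initial intensity B-score within 5 SD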
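Test system: CHO-K1 cells stably expressing KCNQ1 / Medium: assay buffer / Also added: depolarizing K+/Tl+ stimulus, K2SO4 and Tl2SO4 each 12.5 mM in 5x stock / Incubation: 90 min dye loading and 20 min compound exposure, both at room temperature / Signal: thallium influx via FluxOR fluorescence, kinetic imaging / Evaluation: B score of baseline-normalized fluorescence ratio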
hERG rescue: shields human hERG channel from block by proarrhythmic agents; Q12809; CHO-hERG, FluxOR thallium flux, dofetilide IC70 present; activation (rescue from dofetilide block), less the hit threshold, % at 10 µM; 0.51% of 310,000 active;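 active = activation above the mean of controls blocked by dofetilide plus 5 SD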;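 note: thallium influx through hERG after potassium depolarization seen as dye fluorescence rise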
KCNK3 block: human KCNK3 channel inhibition, primary screen; AID 602410; CHO-KCNK3 thallium flux, FluxOR fluorescence; active compounds read low; O14649; B-score at 10 µM; 0.84% of 340,000 active;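 active = B-score under library mean minus 4 SD, starting fluorescence ratio at most library mean plus 5 SD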;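 note: more negative B-score means stronger inhibition of thallium flux through KCNK3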
KCNQ1 block: inhibitors of human KCNQ1 potassium channel; 1.3% of 310,000 active; P51787; B-score at 10 µM; CHO-K1 KCNQ1, FluxOR thallium flux fluorescence; active compounds read high; AID 2642;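 active = compounds whose thallium flux B-score, printed positive for inhibition, exceeds three library SD while starting fluorescence stays within three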;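 note: channel opened by potassium depolarization with thallium stimulus after 20 min compound exposure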
KCNK9 block: blocks the human KCNK9 two-pore domain potassium channel; Q9NPC2; HEK293 KCNK9, FluxOR thallium flux fluorescence; active compounds read low; B-score at 10 µM; 1.2% of 310,000 active; AID 488922;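 active = ratio B-score over 3 SD below the library mean, with starting fluorescence within 5 SD of its mean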;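 note: negative B-score means less thallium flux so channel inhibition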
KCNK3 confirm: confirmation of human KCNK3 two-pore domain potassium channel inhibitors | ratio percent of control, % at 10 µM | shares compounds with KCNK3 block | CHO-KCNK3 thallium flux, FluxOR fluorescence; 0% buffer, 100% carvedilol maximal block | 99% of 2,400 active;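 active = ratio percent of control, averaged over triplicates, above buffer control mean plus 5 SD, cut at about 64% in these data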;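 note: ratio is the fluorescence rise from min to max over baseline after thallium stimulus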
KCNK3 uninduced: counter-screen for KCNK3 inhibitors: effect in non-induced cells | shares compounds with KCNK3 block | non-induced KCNK3 parental cells, FluxOR thallium flux; active compounds read low | thallium flux ratio (lower = more inhibition) at 10 µM | 40% of 2,400 active;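 active = thallium flux ratio, averaged over three wells, more than 5 SD below the buffer control mean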;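 note: host cells are CHO cells without KCNK3 induction; ratio is peak minus trough fluorescence over baseline then normalized to buffer controls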
Active calls of the source: *; i = inactive; . = no result shown. Sampled rows, rich in hits. Any-hit rate of the full collection: about 4.1%.

SMILES | KCNQ1 act | hERG rescue | KCNK3 block | KCNQ1 block | KCNK9 block | KCNK3 confirm | KCNK3 uninduced
CC(=O)N(C)C1=Nc2ccc(Cl)cc2C(c2ccccc2)=[N+]([O-])C1 | . | . | i | . | . | . | .
CC(C)[C@]12CC(=O)[C@H](C)[C@H]1C2 | . | . | i | . | . | . | .
CCC(C(=O)N1CCC2(CC1)OCCO2)n1c2ccccc2c2nc(=O)cc(C)n21 (stereo unspecified) | i | -7 | -10* | i | i | 90* | i
CCCCn1c(O)c(C(CC)=NCc2ccc3c(c2)OCO3)c(=O)[nH]c1=O | i | -9 | -9.7* | i | -6.9* | 117* | i
CCC1CN1P(=S)(N1CC1CC)N1CC1CC (stereo unspecified) | . | . | i | . | . | . | .

Screening data from PubChem BioAssay.
